Test results reported in PMC7616001 (Journal of medicinal chemistry, 2022).

Tests used:
HeLa [1] = experiment: MTT assay, 72 h continuous exposure, HeLa cells; type: cell-based, human
Outline: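 Ovarian lines grown in RPMI with 10% FBS and 1% penicillin/streptomycin; A2780Cis kept on 2 μM cisplatin 3 days each week. HeLa grown in DMEM with the same supplements. 3 × 10^3 cells/well, overnight, then serial dilutions of DMSO stocks (final DMSO ≤0.1%); cisplatin stock in PBS. 72 h continuous exposure, MTT 0.5 mg/mL 3 h, formazan in DMSO, A570 normalised to untreated. IC50 from curves; ≥3 independent experiments.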

HeLa [2] = experiment: 72 h crystal violet; type: cell-based, human
Outline: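 Seeding and dosing as for MTT: 3 × 10^3 cells/well, overnight, final DMSO ≤0.1%, 72 h exposure. Wells washed with PBS and fixed in 4% paraformaldehyde for 15 min. Crystal violet stained, dried, dissolved in 96% ethanol and A570 read. IC50 derived from dose–response curves.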

HeLa cells [3] = experiment: Trypan blue dye exclusion cell proliferation assay; type: cell-based, human
Outline: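 HeLa seeded in 24‑well plates. Next day, some wells trypsinised, stained with trypan blue and live cells counted by hemocytometer as the 0 h value. Remaining wells left untreated or dosed at various concentrations. Viable cells counted at 24, 48, 72, 96 and 120 h and plotted against time.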

[4] = Octanol-water partition coefficient, shake-flask method; type: physicochemical; details: 100 mM NaCl, 37 °C, Ru by ICP-MS
Outline: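 Shake‑flask partition. Octanol‑saturated water and water‑saturated octanol prepared beforehand by shaking a 1:1 octanol/water mixture for 24 h, then separating the layers.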

[5] = Reversible aquation and anation by 1H NMR; type: physicochemical; details: DMSO/D2O without NaCl, within 10 min
Outline: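 1H NMR in DMSO/D2O. At 10 min, 666 mM NaCl in D2O added to give 100 mM NaCl in DMSO/D2O (85:15 v/v). Spectra recorded at regular intervals up to 60 min.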

[6] = Stability in RPMI-1640 cell culture medium by UPLC; type: physicochemical
Outline: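 Test compound incubated in RPMI‑1640 and monitored by UPLC. Run twice, each with three replicates.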

[7] = tested on: zebrafish sub-intestinal venous plexus (SIVP) angiogenesis; experiment: Zebrafish SIVP angiogenesis model; type: in vivo, zebrafish (Danio rerio); details: 20/30/40 μM from 26 hpf, imaged at 72 hpf
Outline: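 Test compound stock 5 mM in DMSO, diluted in E3 to final 20, 30 or 40 μM; DMSO vehicle at 10 μL/mL E3. Four 26 hpf Tg(etv2:EGFP) embryos per 1 mL. Raised to 72 hpf at 28 °C for confocal analysis of the sub‑intestinal venous plexus.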

ROS level in HeLa cells = experiment: H2DCF-DA intracellular ROS assay; type: cell-based, human; details: 10 μM, 1-8 h
Outline: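 HeLa plated at 10 × 10^3 per well, grown overnight, then exposed to 10 μM test compound for 1, 2, 4 or 8 h. Washed with PBS and loaded with 10 μM H2DCF‑DA for 30 min. Washed again, phenol red‑free DMEM added, fluorescence read immediately. Three biological replicates.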

[8] = tested on: O2•− radicals in HeLa cells; experiment: Flow cytometric quantification of superoxide radicals with DHE probe; type: cell-based, human; details: 10 μM, 4 h
Outline: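 HeLa seeded at 0.75 × 10^6 cells per six‑well plate well, grown overnight, then treated 4 h at 10 μM. Cells trypsinised, washed with ice‑cold PBS and spun at 1200 rpm, 5 min, 4 °C. Probe‑stained cells analysed by flow cytometry, approximately 20,000 cells per sample.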

ΔΨm of HeLa cells = experiment: JC-1 mitochondrial membrane potential assay, flow cytometry; type: cell-based, human; details: 24 h, even at 1/4 × IC50/24h (10 μM)
HeLa cells [9] = experiment: Annexin-V/PI dual staining flow cytometry; type: cell-based, human; details: 24 h
[10] = tested on: IRE1α, ATF6, p-elF2α, unfolded proteins in HeLa cells; experiment: Western blot of polyubiquitinated proteins and ER-stress marker proteins; type: cell-based, human; details: 24 h
Outline: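 HeLa cells, about 2 × 10^6 at 80–90% confluency, were treated for 24 h with test compound at 10, 20 or 40 μM, with celastrol as positive control. RIPA lysates with protease inhibitors were heated in Laemmli buffer (90 °C, 10 min), resolved on 10/12% SDS-PAGE and transferred to PVDF. Membranes were blocked in 2% milk and probed overnight at 4 °C with primary antibodies (1:1000), then with HRP secondary antibodies.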

[11] = tested on: PARP, p53, cleaved caspase 3 in HeLa cells; experiment: Western blot of apoptosis-related marker proteins; type: cell-based, human; details: 24 h
Outline: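 ~2 million HeLa per 60 mm dish, grown to 80–90% confluency, treated 24 h at 10, 20 or 40 μM. Lysed in RIPA buffer with protease inhibitors. Membranes blocked with 2% skim milk in 0.1% Tween 20 for 30 min. Primary antibody 1:1000 overnight at 4 °C; HRP secondary antibody.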

[12] = tested on: MEF-Bax/Bak^+/+ and MEF-Bax/Bak^−/− cell lines; experiment: Cytotoxicity in MEF-Bax/Bak+/+ versus MEF-Bax/Bak−/− cells; type: cell-based, murine

With `Cc1ccc(C(C)C)cc1.O=C(C=C([O-])C(F)(F)F)[c-]1cccc1.[Cl-].[Fe+2].[Ru+2].c1cc[cH-]c1` [Compound 1, [(η^6-p-cymene)Ru(1,1,1-trifluoro-4-oxo-4-ferrocenyl-but-2-en-2-olate)Cl]] the “fold higher potency compared to oxaliplatin” value (HeLa [1]; HeLa cells, 72 h MTT) was 1.6 fold, the IC50 (HeLa [1]; read-out: IC50 HeLa, 72 h continuous exposure, MTT assay) was 1300 ± 300 nM and the “IC50 from CV assay compared to IC50 from MTT assay” value (HeLa [2]; HeLa and A2780, 72 h) was ~ 3 fold. The IC50 (HeLa [2]; read-out: IC50 (CV assay) HeLa, 72 h CV assay) was 4400 ± 1700 nM, the “effect on number of viable cells” value (HeLa cells [3]; 5 and 10 μM) was “time-dependent antiproliferative effect” and the “effect on number of viable cells” value (HeLa cells [3]; 20 and 40 μM) was “exerted antitumor activity by killing cells”. For the same compound, the “log P” value [4] was 1.1 ± 0.1, the fraction aquated [5] was ~ 95% and the “intact compound remaining in RPMI-1640 with 10% FBS” value ([6]; after 24 h) was roughly 45%. The “intact compound remaining in RPMI-1640 with 10% FBS” value ([6]; after 72 h) was roughly 7%, the “decomposition in RPMI-1640 with 10% FBS” value ([6]; up to 8 h, 37 °C, UPLC) was less than 20% and the “effect on SIVP angiogenesis (SIVP area, number of compartments)” value [7] was “dose-dependent antiangiogenic effects”. For the same compound, the “intracellular ROS level (H2DCF-DA)” value (ROS level in HeLa cells) was “significant increase in ROS”, the “level of O2•− radicals relative to untreated control” value [8] was ~ 19 fold and the “effect on ΔΨm (JC-1 red/green)” value (ΔΨm of HeLa cells) was “dramatic decrease in ΔΨm”. For the same compound, the “AV^−/PI^+ cells (necrosis)” value (HeLa cells [9]; 10 μM) was 9%, the “AV^−/PI^+ cells (necrosis)” value (HeLa cells [9]; 20 μM) was 15.4% and the “unfolded (polyubiquitinated) proteins” value ([10]; 10-40 μM) was “dose-dependent upregulation of unfolded proteins”. For the same compound, the “IRE1α and ATF6 levels” value [10] was “significant upregulation of both IRE1α and ATF6”, the “p-elF2α level (PERK arm)” value [10] was “did not increase the level of the downstream protein p-elF2α” and the “apoptosis markers (PARP cleavage, p53, cleaved caspase 3)” value ([11]; cisplatin 10 μM, 1 at 1/4 × IC50 to IC50) was “none of these apoptosis markers were upregulated”. For the same compound, the PARP level ([11]; western blot) was “significant upregulation of PARP” and the “IC50 in MEF-Bax/Bak^−/− compared to MEF-Bax/Bak^+/+ cells” value [12] was “statistically similar”.
